Laboratory results published in ChEMBL document CHEMBL2062426 (J Med Chem, 2012).

Assays:
[1] = target: Neutrophil collagenase (Homo sapiens, UniProt P22894); assay: Inhibition of MMP8 using (7-methoxycoumarin-4-yl)acetyl-Pro-Leu-Gly-Leu-(3-(2,4-dinitrophenyl)-L-2,3-diaminopropionyl)Ala-Arg-NH2 as substrate incubated for 30 mins prior to substrate addition measured for 10 mins by fluorometry
How it was run: (§1)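 Activated MMP-8 or MMP-9 (2 nM) was preincubated with inhibitor (10 pM–1 mM) in 50 mM Tris-HCl pH 7.5 with 0.2 M NaCl, 5 mM CaCl2, 20 μM ZnSO4 and 0.05% Brij 35 at 37 °C for 30 min. Fluorogenic substrate (10 μL of 50 μM into 90 μL) was then added. Rates from the first 10 min were plotted against inhibitor concentration, and values are the mean of three experiments.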

[2] = target: Matrix metalloproteinase-9 (Homo sapiens, UniProt P14780); assay: Inhibition of MMP9 using (7-methoxycoumarin-4-yl)acetyl-Pro-Leu-Gly-Leu-(3-(2,4-dinitrophenyl)-L-2,3-diaminopropionyl)Ala-Arg-NH2 as substrate incubated for 30 mins prior to substrate addition measured for 10 mins by fluorometry; how it was run: as §1
Sequence of Matrix metalloproteinase-9 (P14780 whole entry): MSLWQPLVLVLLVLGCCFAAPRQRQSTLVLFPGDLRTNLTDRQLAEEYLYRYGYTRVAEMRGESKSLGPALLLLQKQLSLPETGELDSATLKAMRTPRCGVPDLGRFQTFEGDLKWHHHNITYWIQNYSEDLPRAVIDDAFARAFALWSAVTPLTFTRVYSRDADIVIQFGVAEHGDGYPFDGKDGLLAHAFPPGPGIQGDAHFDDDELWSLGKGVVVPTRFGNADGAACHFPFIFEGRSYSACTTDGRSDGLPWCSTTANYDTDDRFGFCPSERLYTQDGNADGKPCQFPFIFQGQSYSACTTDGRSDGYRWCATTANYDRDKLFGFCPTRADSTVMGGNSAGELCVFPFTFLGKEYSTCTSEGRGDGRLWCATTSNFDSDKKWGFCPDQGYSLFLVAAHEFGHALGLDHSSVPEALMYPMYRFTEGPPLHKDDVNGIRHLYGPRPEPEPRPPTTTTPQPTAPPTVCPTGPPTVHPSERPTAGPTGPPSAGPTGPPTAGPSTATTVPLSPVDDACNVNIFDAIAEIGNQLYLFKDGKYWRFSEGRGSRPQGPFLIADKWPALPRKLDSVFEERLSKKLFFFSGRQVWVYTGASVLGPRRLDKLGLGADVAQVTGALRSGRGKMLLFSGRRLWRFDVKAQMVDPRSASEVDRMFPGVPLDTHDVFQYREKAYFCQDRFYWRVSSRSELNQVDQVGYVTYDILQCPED

[3] = target: Collagenase 3 (Homo sapiens, UniProt P45452); assay: Inhibition of MMP13 using (7-methoxycoumarin-4-yl)acetyl-Pro-Leu-Gly-Leu-(3-(2,4-dinitrophenyl)-L-2,3-diaminopropionyl)Ala-Arg-NH2 as substrate incubated for 30 mins prior to substrate addition measured for 10 mins by fluorometry
[4] = target: 72 kDa type IV collagenase (Homo sapiens, UniProt P08253); assay: Inhibition of MMP2 using (7-methoxycoumarin-4-yl)acetyl-Pro-Leu-Gly-Leu-(3-(2,4-dinitrophenyl)-L-2,3-diaminopropionyl)Ala-Arg-NH2 as substrate incubated for 30 mins prior to substrate addition measured for 10 mins by fluorometry
Sequence of 72 kDa type IV collagenase (P08253 whole entry): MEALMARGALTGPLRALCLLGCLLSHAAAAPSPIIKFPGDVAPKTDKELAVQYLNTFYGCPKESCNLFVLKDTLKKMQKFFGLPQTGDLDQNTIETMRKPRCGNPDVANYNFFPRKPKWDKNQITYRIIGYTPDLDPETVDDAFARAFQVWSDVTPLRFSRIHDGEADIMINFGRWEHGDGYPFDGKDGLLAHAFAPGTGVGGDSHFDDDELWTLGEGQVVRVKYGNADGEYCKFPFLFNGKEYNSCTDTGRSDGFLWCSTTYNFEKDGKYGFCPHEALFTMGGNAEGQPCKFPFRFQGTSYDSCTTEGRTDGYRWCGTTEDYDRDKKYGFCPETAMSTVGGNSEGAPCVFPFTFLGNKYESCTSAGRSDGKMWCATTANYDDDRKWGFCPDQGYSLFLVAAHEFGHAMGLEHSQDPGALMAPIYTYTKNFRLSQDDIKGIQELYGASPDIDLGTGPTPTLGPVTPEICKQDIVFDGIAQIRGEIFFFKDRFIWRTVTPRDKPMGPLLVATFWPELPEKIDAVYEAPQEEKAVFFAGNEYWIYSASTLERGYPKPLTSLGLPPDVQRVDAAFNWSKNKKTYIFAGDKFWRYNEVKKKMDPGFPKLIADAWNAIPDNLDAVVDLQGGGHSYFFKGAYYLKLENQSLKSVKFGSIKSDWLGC

Sequence of Neutrophil collagenase (P22894 whole entry): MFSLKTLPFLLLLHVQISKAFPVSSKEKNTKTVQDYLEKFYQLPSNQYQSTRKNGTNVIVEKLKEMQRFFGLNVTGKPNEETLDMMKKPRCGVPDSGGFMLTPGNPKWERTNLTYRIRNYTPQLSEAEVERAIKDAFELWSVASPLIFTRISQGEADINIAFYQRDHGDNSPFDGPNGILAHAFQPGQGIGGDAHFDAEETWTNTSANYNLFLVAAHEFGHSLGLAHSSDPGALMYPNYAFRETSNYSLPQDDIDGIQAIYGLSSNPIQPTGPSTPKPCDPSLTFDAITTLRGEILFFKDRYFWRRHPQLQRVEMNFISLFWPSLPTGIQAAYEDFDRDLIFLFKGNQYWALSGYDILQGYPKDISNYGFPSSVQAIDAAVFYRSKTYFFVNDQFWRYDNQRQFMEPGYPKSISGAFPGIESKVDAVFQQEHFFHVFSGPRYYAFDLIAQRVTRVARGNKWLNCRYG

IC50 [1]	IC50 [2]	IC50 [3]	IC50 [4]	Compound
58 nM	43 nM	18 nM	30 nM	COc1ccc(S(=O)(=O)N(Cc2ccc(OCCOCCOCCOCCOCc3cn([C@@H]4O[C@H](CO)[C@@H](O)[C@H](O)[C@H]4F)nn3)cc2)[C@@H](C(=O)NO)C(C)C)cc1
0.03 nM	0.06 nM	0.02 nM	0.07 nM	COc1ccc(S(=O)(=O)N(Cc2cn(CCOCCOCCOCCOS(=O)(=O)c3ccc(C)cc3)nn2)[C@@H](C(=O)NO)C(C)C)cc1
8 nM	7 nM	5 nM	107 nM	COc1ccc(S(=O)(=O)N(Cc2cn(CCOS(=O)(=O)c3ccc(C)cc3)nn2)[C@@H](C(=O)NO)C(C)C)cc1
0.02 nM	0.03 nM	0.006 nM	0.13 nM	COc1ccc(S(=O)(=O)N(Cc2cn(CCF)nn2)[C@@H](C(=O)NO)C(C)C)cc1
